Experimental data published in the RNAGym collection of RNA variant scans (doi:10.1126/science.aae0568).
Variants at the floor of the assay were thinned out.

B1: tRNA (parent)
chain: GUUCCGUUGGCGUAAUGGUAACGCGUCUCCCUCCUAAGGAGAAGACUGCGGGUUCGAGUCCCGUACGGAACG

Variants of: B1
Experiment: yeast fitness relative to wild type (ratio to wild type); higher = fitter; tRNA-Arg(CCU), competitive growth, 37 C, YPD
How it was run: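 Amplicons of the tRNA-Arg(CCU) gene were sequenced, 100-nucleotide paired-end, from the start population and from each end population of a pooled yeast competition. The competition, in six parallel replicates, lasted 24 hours in YPD at 37°C. Fitness relative to wild type was calculated from changes in genotype frequencies. Genotypes had to have ≥ 100 starting reads, and estimates < 0.5 were set to 0.5.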

Going from C22G C24U A37C G51C C55U A69C A70U to C22G C24U C29U C30G, the yeast fitness rises from 0.554 to 0.579.

Going from C22A G52C to C22A G52A, the yeast fitness falls from 0.665 to 0.637.

First: C22G C61G
Second: C22G C29G C33U A42G
The yeast fitness of the first is higher: 0.684 for the first, at most 0.5 for the second.

C22G C29G G44C G56A A57G G67U A70C and C22G A57U A65C C66G cannot be ordered by yeast fitness: at most 0.5 for the first, at most 0.5 for the second.

Going from C22G C30G A45U to C22A C29U A69U, the yeast fitness rises from at most 0.5 to 0.592.

C22A C29A C61U and C22A G25A C27U A43C G44A cannot be ordered by yeast fitness: at most 0.5 for the first, at most 0.5 for the second.

First: C22G G23C A42U
Second: C22A G48C
The yeast fitness of the first is lower: 0.573 for the first, 0.851 for the second.

Compared with C22G C29U C31A, C22G A42G C49U is higher in yeast fitness: at most 0.5 for the first, 0.712 for the second.

Going from C22A C33G A43C U64C to C22G C34U A69U, the yeast fitness rises from 0.534 to 0.573.

C22A C29G G38C A65U and C22G C30U C49G cannot be ordered by yeast fitness: at most 0.5 for the first, at most 0.5 for the second.

C22A U35A A37G G58A and C22G C31G A57U cannot be ordered by yeast fitness: at most 0.5 for the first, at most 0.5 for the second.

Compared with C22G A36C A37C, C22G G25C A37G A65U is higher in yeast fitness: at most 0.5 for the first, 0.576 for the second.

First: C22A C29G
Second: C22G G23C C27A U28C U32C
The yeast fitness of the first is higher: 0.55 for the first, at most 0.5 for the second.

Going from C22A C29U C66G to C22G A43U, the yeast fitness rises from at most 0.5 to 0.952.

First: C22A C66A G67A
Second: C22A U47C
The yeast fitness of the first is lower: at most 0.5 for the first, 0.882 for the second.

Going from C22A U53C C62U to C22A U26A U54C C61A, the yeast fitness rises from at most 0.5 to 0.612.

C22A C33G C60A C66G and C22A U28G G58C U64C cannot be ordered by yeast fitness: at most 0.5 for the first, at most 0.5 for the second.

C22G G38U A42U and C22G A40U A43U C61U cannot be ordered by yeast fitness: at most 0.5 for the first, at most 0.5 for the second.

Going from C22G C27A C49A G56C A65G to C22G C60G, the yeast fitness falls from 0.746 to 0.621.

First: C22A G48A C49U G50A G51C A70C
Second: C22G C24G C27G
The yeast fitness of the first is lower: at most 0.5 for the first, 0.766 for the second.

Going from C22G C66U A69C to C22G C66U A69U, the yeast fitness rises from 0.564 to 0.685.

Going from C22A C33A A36U G48A C62G to C22G C33G G51A, the yeast fitness falls from 0.524 to at most 0.5.

C22A G23C U32G C66G and C22G C27G C29G C34A A43U A65U cannot be ordered by yeast fitness: at most 0.5 for the first, at most 0.5 for the second.

Going from C22G C60A C62U to C22G A36C U47A C66G, the yeast fitness falls from 0.589 to at most 0.5.

First: C22G A37C
Second: C22G C31G C66U A69C
The yeast fitness of the first is higher: 0.721 for the first, 0.528 for the second.

First: C22A C33A A36U
Second: C22G C24U G44A U53G
The yeast fitness of the first is lower: at most 0.5 for the first, 0.521 for the second.

Compared with C22G C34A G56C, C22A C31G U35A is higher in yeast fitness: at most 0.5 for the first, 0.558 for the second.

First: C22A C31U A45G
Second: C22G C30G U47C
The yeast fitness of the first is higher: 0.667 for the first, at most 0.5 for the second.

Compared with C22A U28A C30A, C22G C29G G56A is lower in yeast fitness: 0.72 for the first, 0.575 for the second.

Going from C22G A36C C55U C60A C62G A69U to C22A U32G A37U, the yeast fitness falls from 0.563 to at most 0.5.

Compared with C22A U47A G56A C60U, C22A U54C is higher in yeast fitness: at most 0.5 for the first, 0.917 for the second.

Going from C22A G23A C33U C34G C60A to C22A C66U, the yeast fitness rises from at most 0.5 to 0.982.

Compared with C22A C33A A36U U53A U54A, C22G G25A G50U is higher in yeast fitness: 0.551 for the first, 0.593 for the second.

First: C22G C27G G39A U64C
Second: C22A G58A C60U
The yeast fitness of the first is higher: 0.604 for the first, at most 0.5 for the second.

Going from C22G C31U A70U to C22G C29G A43G G63U, the yeast fitness falls from 0.661 to at most 0.5.

C22G C31G C55U C61G C62G and C22G C27A C49U C55U G58U cannot be ordered by yeast fitness: at most 0.5 for the first, at most 0.5 for the second.

C22G G38C C60U and C22A G41A G50A cannot be ordered by yeast fitness: at most 0.5 for the first, at most 0.5 for the second.

Compared with C22G C27G C31G A57U, C22G G23A G38A G68C is higher in yeast fitness: at most 0.5 for the first, 0.572 for the second.

C22A C29G C34G A42C C62G and C22G A36G A37C C46A C49G U64G cannot be ordered by yeast fitness: at most 0.5 for the first, at most 0.5 for the second.

C22A U28A A40U C61A and C22G C24A G38A A57G cannot be ordered by yeast fitness: at most 0.5 for the first, at most 0.5 for the second.

C22G C27G A45U C49U A57G A70G and C22G C49A G56C G58C C60A cannot be ordered by yeast fitness: at most 0.5 for the first, at most 0.5 for the second.

C22A U47A C55A and C22A C33A A37U cannot be ordered by yeast fitness: at most 0.5 for the first, at most 0.5 for the second.
